Measurements: ChEMBL document CHEMBL4428114, “An LP1 analogue, selective MOR agonist with a peculiar pharmacological profile, used to scrutiny the ligand binding domain” (Bioorg Med Chem, 2016)
Active and inactive are the calls of the source.

Key:
[1] = biological target: Kappa-type opioid receptor (Rattus norvegicus, UniProt P34975); experiment: Displacement of [3H]U69593 from rat KOR expressed in CHO cells; format: cell-based
Homo sapiens [2] = organism: Homo sapiens; experiment: Selectivity ratio of Ki for displacement of [3H]DPDPE from human DOR expressed in CHO cells to Ki for displacement of [3H]DAMGO from MOR in HEK293 cells; format: cell-based
Mu-type opioid receptor [3] = biological target: T1, Mu-type opioid receptor (Homo sapiens, UniProt P35372); experiment: Displacement of [3H]DAMGO from MOR in HEK293 cells; format: cell-based
T1 sequence (P35372 whole entry): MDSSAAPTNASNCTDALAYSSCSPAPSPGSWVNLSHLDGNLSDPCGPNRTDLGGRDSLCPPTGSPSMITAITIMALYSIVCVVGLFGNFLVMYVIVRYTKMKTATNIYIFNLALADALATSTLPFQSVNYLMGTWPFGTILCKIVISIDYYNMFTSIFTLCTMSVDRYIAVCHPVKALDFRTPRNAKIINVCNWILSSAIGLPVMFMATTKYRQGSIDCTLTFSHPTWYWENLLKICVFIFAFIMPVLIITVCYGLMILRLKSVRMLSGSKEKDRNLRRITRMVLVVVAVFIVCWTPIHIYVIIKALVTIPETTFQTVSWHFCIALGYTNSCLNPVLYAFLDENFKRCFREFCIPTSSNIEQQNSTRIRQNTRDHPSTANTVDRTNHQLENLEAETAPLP

[4] = biological target: Delta-type opioid receptor (Homo sapiens, UniProt P41143); experiment: Displacement of [3H]DPDPE from human DOR expressed in CHO cells; format: cell-based
Delta-type opioid receptor, sequence (P41143 whole entry): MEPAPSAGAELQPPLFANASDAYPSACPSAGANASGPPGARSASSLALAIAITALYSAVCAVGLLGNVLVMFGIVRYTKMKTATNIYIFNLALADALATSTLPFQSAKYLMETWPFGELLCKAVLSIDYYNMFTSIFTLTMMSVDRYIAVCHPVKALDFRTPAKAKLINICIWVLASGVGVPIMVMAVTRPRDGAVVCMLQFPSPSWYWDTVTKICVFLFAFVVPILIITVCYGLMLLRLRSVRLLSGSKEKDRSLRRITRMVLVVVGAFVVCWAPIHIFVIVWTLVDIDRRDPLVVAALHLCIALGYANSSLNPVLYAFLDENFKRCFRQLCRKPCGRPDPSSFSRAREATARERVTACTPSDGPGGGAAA

[5] = Selectivity ratio of Ki for displacement of [3H]U69593 from rat KOR expressed in CHO cells to Ki for displacement of [3H]DAMGO from MOR in HEK293 cells; format: cell-based
[6] = biological target: Mu-type opioid receptor (Cavia porcellus) (UniProt P97266); experiment: Agonist activity at MOR in Dunkin-Hartley guinea pig ileum assessed as inhibition of electrically-evoked contractions; format: tissue-based
Mu-type opioid receptor (Cavia porcellus), sequence (P97266 whole entry): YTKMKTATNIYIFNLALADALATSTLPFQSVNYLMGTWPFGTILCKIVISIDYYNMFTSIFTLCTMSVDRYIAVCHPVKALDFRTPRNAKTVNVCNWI
In short: (§1)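 Guinea-pig ileum strips held under a 2 g load and equilibrated for 60 min. Contractions were evoked by transmural single pulses (0.1 Hz, 0.3 ms, 200 mA), followed by a further 60–90 min equilibration with repeated Krebs changes. Compound was added cumulatively, at least 5 min per step. Inhibition was expressed as percentage change from baseline, with EC50 from non-linear curve fitting (n = 6–8).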

Mus musculus [7] = experiment: Antinociceptive activity in CB1 mouse assessed as increase in tail flick latency at 5 mg/kg, ip after 60 mins; format: functional, organism-based
Mus musculus [8] = experiment: Antinociceptive activity in CB1 mouse assessed as increase in tail flick latency at 5 mg/kg, ip up to 90 mins; format: functional, organism-based
Mu-type opioid receptor [9] = biological target: T1, Mu-type opioid receptor; experiment: Displacement of [3H]Diprenorphine from human MOR expressed in HEK293 cell membranes by liquid scintillation counting
[10] = biological target: Kappa-type opioid receptor (Homo sapiens, UniProt P41145); experiment: Displacement of [3H]Diprenorphine from human KOR expressed in HEK293 cell membranes by liquid scintillation counting
Kappa-type opioid receptor (Homo sapiens, UniProt P41145), sequence (P41145 whole entry): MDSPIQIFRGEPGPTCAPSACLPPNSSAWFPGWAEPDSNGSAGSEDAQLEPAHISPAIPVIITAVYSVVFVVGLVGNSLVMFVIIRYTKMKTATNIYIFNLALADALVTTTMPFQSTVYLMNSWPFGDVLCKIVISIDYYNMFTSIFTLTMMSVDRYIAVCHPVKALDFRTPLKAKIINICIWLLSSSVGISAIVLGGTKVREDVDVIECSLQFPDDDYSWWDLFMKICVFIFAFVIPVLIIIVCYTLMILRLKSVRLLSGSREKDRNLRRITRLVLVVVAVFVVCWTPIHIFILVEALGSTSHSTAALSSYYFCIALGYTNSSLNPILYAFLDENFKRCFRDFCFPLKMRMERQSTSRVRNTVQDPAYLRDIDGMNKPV

Homo sapiens [11] = organism: Homo sapiens; experiment: Selectivity ratio of Ki for displacement of [3H]Diprenorphine from human KOR expressed in HEK293 cell membranes to Ki for displacement of [3H]Diprenorphine from human MOR expressed in HEK293 cell membranes
[12] = biological target: Mu-type opioid receptor (Cavia porcellus) (UniProt P97266); experiment: Agonist activity at MOR in Dunkin-Hartley guinea pig ileum assessed as inhibition of electrically-evoked contractions in presence of opioid receptor antagonist naloxone; format: tissue-based
In short: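 Cumulative concentration–response curves were run on electrically stimulated guinea-pig ileum strips (2 g load; 0.1 Hz, 0.3 ms, 200 mA) with a single naloxone concentration of 10^-6 M. […]. Contractions were scored as percentage change from baseline.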

Mus musculus [13] = experiment: Antinociceptive activity in CB1 mouse assessed as increase in tail flick latency at 5 mg/kg, ip administered 45 mins post naloxone challenge measured up to 90 mins in presence of naloxone; format: functional, organism-based
In short: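 Naloxone was given at 3 mg/kg ip, 45 min before 5 mg/kg ip test compound, in male Swiss CB1 mice (25–30 g). Infrared tail-flick latency (lower third of tail, 10 s cutoff, baseline mean of three readings) was measured at 30, 60 and 90 min post-injection (n = 8).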

[14] = biological target: Mu-type opioid receptor (Cavia porcellus) (UniProt P97266); experiment: Agonist activity at MOR in Dunkin-Hartley guinea pig ileum assessed as inhibition of electrically-evoked contractions in presence of mu-opioid receptor agonist DAMGO; format: tissue-based; in short: as §1
Mus musculus [15] = experiment: Antinociceptive activity in ip dosed CB1 mouse assessed as increase in tail flick latency after 30 mins; format: functional, organism-based
[16] = biological target: Mu-type opioid receptor (Cavia porcellus) (UniProt P97266); experiment: Agonist activity at MOR in Dunkin-Hartley guinea pig ileum assessed as inhibition of electrically-evoked contractions in presence of kappa-opioid receptor antagonist norBNI; format: tissue-based; in short: as §1
[17] = biological target: Mu-type opioid receptor (Cavia porcellus) (UniProt P97266); experiment: Agonist activity at MOR in Dunkin-Hartley guinea pig ileum assessed as inhibition of electrically-evoked contractions in presence of mu-opioid receptor antagonist naloxonazine; format: tissue-based
In short: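 Electrically stimulated guinea-pig ileum strips (2 g load; single pulses 0.1 Hz, 0.3 ms, 200 mA) were tested with naloxonazine present at 10^-6 M. Agonist was added cumulatively, at least 5 min apart, after 60–90 min equilibration in Krebs. Response was taken as percentage inhibition from baseline, with EC50 by non-linear fitting (n = 6–8).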

Kappa-type opioid receptor (Rattus norvegicus, UniProt P34975), sequence (P34975 whole entry): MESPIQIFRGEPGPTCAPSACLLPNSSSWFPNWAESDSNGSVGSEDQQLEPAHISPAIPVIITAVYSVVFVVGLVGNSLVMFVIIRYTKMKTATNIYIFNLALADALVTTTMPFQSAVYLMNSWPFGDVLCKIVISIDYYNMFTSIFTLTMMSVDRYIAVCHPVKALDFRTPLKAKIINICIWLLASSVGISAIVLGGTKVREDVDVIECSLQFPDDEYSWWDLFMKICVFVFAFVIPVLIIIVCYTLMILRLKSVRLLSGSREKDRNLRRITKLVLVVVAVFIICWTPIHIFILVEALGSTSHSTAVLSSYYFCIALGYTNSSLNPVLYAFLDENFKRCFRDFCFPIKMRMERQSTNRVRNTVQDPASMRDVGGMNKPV

SMILES | Ki [1] [nM] | Ratio Ki (Homo sapiens [2]) | Ki (Mu-type opioid receptor [3]) [nM] | Ki [4] [nM] | Ratio Ki [5] | further results
C[C@H]1[C@H]2Cc3ccc(O)cc3[C@]1(C)CCN2CCC(=O)N(C)C(c1ccccc1)c1ccccc1 | 370 | 8.75 | 160 | 1400 | 2.31 | pD2 [6]: 5.7
CN1CC[C@]23c4c5ccc(O)c4O[C@H]2[C@@H](O)C=C[C@H]3[C@H]1C5 | – | – | – | – | – | Activity (Mus musculus [7]): Active; Activity (Mus musculus [8]): Active
C[C@H]1[C@H]2Cc3ccc(O)cc3[C@]1(C)CCN2CCC(=O)N1CCc2ccccc2C1c1ccccc1 (mixture of isomers) | – | – | 96 | – | – | –
C[C@H]1[C@H]2Cc3ccc(O)cc3[C@]1(C)CCN2CCC(=O)N1CCc2ccccc2[C@@H]1c1ccccc1 | 900 | 35 | 380 | 2900 | 12.5 | –
C[C@H]1[C@H]2Cc3ccc(O)cc3[C@]1(C)CCN2CCC(=O)N1CCc2ccccc2[C@H]1c1ccccc1 | 1900 | 16.8 | 470 | 7900 | 4.04 | –
C[C@H]1[C@H]2Cc3ccc(O)cc3[C@]1(C)CCN2CCC(=O)Nc1ccccc1 | 110 | 33.8 | – | – | 132 | –
COc1ccsc1CNCC[C@@]1(c2ccccn2)CCC2(CCCC2)OC1 | – | – | – | – | – | Ki (Mu-type opioid receptor [9]): 6 nM; Ki [10]: < 10000 nM; Ratio Ki (Homo sapiens [11]): 1670
C[C@H]1[C@H]2Cc3ccc(O)cc3[C@]1(C)CCN2CCC(=O)NCC(c1ccccc1)c1ccccc1 | 190 | 880 | 0.5 | 440 | 380 | pD2 [12]: 6.4; Activity (Mus musculus [13]): inactive; pD2 [14]: 7; Activity (Mus musculus [15]): Dose-dependent effect; Activity (Mus musculus [8]): Active; pD2 [16]: 6.9; pD2 [17]: 6.5; Activity [6]: Dose-dependent effect; pD2 [6]: 6.8
C[C@H]1[C@H]2Cc3ccc(O)cc3[C@]1(C)CCN2CCC(=O)NC(c1ccccc1)c1ccccc1 | 680 | 34.5 | 84 | 2900 | 8.09 | pD2 [12]: 4.1
